# According to ChEMBL document CHEMBL3124806, “Imidazopyridine-fused [1,3]-diazepinones: synthesis and antiproliferative activity” (Eur J Med Chem, 2014):
# Assays:
# Ovis aries = species on record: Ovis aries; assay: Inhibition of sheep brain tubulin polymerization at 100 uM after 40 mins by DAPI staining-based fluorescence assay
# Procedure, shortened: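 Microtubular protein was purified from sheep brain by two assembly/disassembly cycles (37 °C/0 °C) in MES buffer (100 mM MES pH 6.6, 1 mM EGTA, 0.5 mM MgCl₂). Compound in DMSO was added to 10 µM tubulin with 10 µM DAPI and incubated 40 min at RT. GTP (1 mM) was then added, and assembly was followed by DAPI fluorescence at 37 °C.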
# MDA-MB-468 = assay: Cytotoxicity against human MDA-MB-468 cells assessed as cell growth at 10 uM after 48 hrs by SRB assay relative to untreated control; format: functional; details: MDA-MB-468, 48 h, read-out: Activity
# Procedure, shortened: (§1)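 NCI-60 one-dose screen: each agent added at 10 µM, cultures incubated 48 h. Endpoint by sulforhodamine B protein-binding dye read spectrophotometrically; growth expressed as percent of untreated control cells.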
# [1] = Cytotoxicity against human Hs578T cells assessed as cell growth at 10 uM after 48 hrs by SRB assay relative to untreated control; format: functional; details: Hs-578T, read-out: Activity
# Procedure, shortened: (§2)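 NCI-60 panel screen at a single concentration of 10 μM with 48 h incubation. Cell density measured by sulforhodamine B protein-binding dye and read spectrophotometrically. Growth expressed as percent of untreated control cells.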
# MDA-MB-231 = assay: Cytotoxicity against human MDA-MB-231 cells assessed as cell growth at 10 uM after 48 hrs by SRB assay relative to untreated control; format: functional; details: MDA-MB-231, 48 h, read-out: Activity; procedure, shortened: as §1
# DU-145 = assay: Cytotoxicity against human DU145 cells assessed as cell growth at 10 uM after 48 hrs by SRB assay relative to untreated control; format: functional; details: DU-145, 48 h, read-out: Activity; procedure, shortened: as §2
# SN12C = assay: Cytotoxicity against human SN12C cells assessed as cell growth at 10 uM after 48 hrs by SRB assay relative to untreated control; format: functional; details: read-out: Activity
# Procedure, shortened: (§3)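 NCI-60 single-dose screen. Compounds were added to the cultures at 10 μM and incubated for 48 h. The end point was sulforhodamine B protein staining read spectrophotometrically. Growth is reported as percent of untreated control cells.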
# RXF 393 = assay: Cytotoxicity against human RXF393 cells assessed as cell growth at 10 uM after 48 hrs by SRB assay relative to untreated control; format: functional; details: RXF 393, 48 h, read-out: Activity; procedure, shortened: as §1
# A498 = assay: Cytotoxicity against human A498 cells assessed as cell growth at 10 uM after 48 hrs by SRB assay relative to untreated control; format: functional; details: A498, 48 h, read-out: Activity; procedure, shortened: as §2
# [2] = Cytotoxicity against human NCI-ADR-RES cells assessed as cell growth at 10 uM after 48 hrs by SRB assay relative to untreated control; format: functional; details: read-out: Activity; procedure, shortened: as §1
# [3] = Cytotoxicity against human OVCAR5 cells assessed as cell growth at 10 uM after 48 hrs by SRB assay relative to untreated control; format: functional; details: OVCAR-5, 48 h, read-out: Activity; procedure, shortened: as §1
# [4] = Cytotoxicity against human OVCAR4 cells assessed as cell growth at 10 uM after 48 hrs by SRB assay relative to untreated control; format: functional; details: OVCAR-4, 48 h, read-out: Activity; procedure, shortened: as §1
# UACC-62 = assay: Cytotoxicity against human UACC62 cells assessed as cell growth at 10 uM after 48 hrs by SRB assay relative to untreated control; format: functional; details: UACC-62, 48 h, read-out: Activity; procedure, shortened: as §3
# SK-MEL-5 = assay: Cytotoxicity against human SK-MEL-5 cells assessed as cell growth at 10 uM after 48 hrs by SRB assay relative to untreated control; format: functional; details: SK-MEL-5, 48 h, read-out: Activity; procedure, shortened: as §3
# SK-MEL-28 = assay: Cytotoxicity against human SK-MEL-28 cells assessed as cell growth at 10 uM after 48 hrs by SRB assay relative to untreated control; format: functional; details: SK-MEL-28, 48 h, read-out: Activity; procedure, shortened: as §3
# SK-MEL-2 = assay: Cytotoxicity against human SK-MEL-2 cells assessed as cell growth at 10 uM after 48 hrs by SRB assay relative to untreated control; format: functional; details: SK-MEL-2, 48 h, read-out: Activity; procedure, shortened: as §1
# SNB-75 = assay: Cytotoxicity against human SNB75 cells assessed as cell growth at 10 uM after 48 hrs by SRB assay relative to untreated control; format: functional; details: SNB-75, 48 h, read-out: Activity; procedure, shortened: as §3
# KM12 = assay: Cytotoxicity against human KM12 cells assessed as cell growth at 10 uM after 48 hrs by SRB assay relative to untreated control; format: functional; details: KM12, 48 h, read-out: Activity; procedure, shortened: as §2
# HCT-116 = assay: Cytotoxicity against human HCT116 cells assessed as cell growth at 10 uM after 48 hrs by SRB assay relative to untreated control; format: functional; details: HCT-116, 48 h, read-out: Activity; procedure, shortened: as §2
# HCC 2998 = assay: Cytotoxicity against human HCC2998 cells assessed as cell growth at 10 uM after 48 hrs by SRB assay relative to untreated control; format: functional; details: HCC 2998, 48 h, read-out: Activity; procedure, shortened: as §2
# COLO 205 = assay: Cytotoxicity against human COLO205 cells assessed as cell growth at 10 uM after 48 hrs by SRB assay relative to untreated control; format: functional; details: COLO 205, 48 h, read-out: Activity; procedure, shortened: as §2
# NCI-H522 = assay: Cytotoxicity against human NCI-H522 cells assessed as cell growth at 10 uM after 48 hrs by SRB assay relative to untreated control; format: functional; details: NCI-H522, 48 h, read-out: Activity; procedure, shortened: as §1
# NCI-H460 = assay: Cytotoxicity against human NCI-H460 cells assessed as cell growth at 10 uM after 48 hrs by SRB assay relative to untreated control; format: functional; details: NCI-H460, 48 h, read-out: Activity; procedure, shortened: as §1
# NCI-H23 = assay: Cytotoxicity against human NCI-H23 cells assessed as cell growth at 10 uM after 48 hrs by SRB assay relative to untreated control; format: functional; details: NCI-H23, 48 h, read-out: Activity; procedure, shortened: as §1
# HOP-62 = assay: Cytotoxicity against human HOP62 cells assessed as cell growth at 10 uM after 48 hrs by SRB assay relative to untreated control; format: functional; details: HOP-62, 48 h, read-out: Activity; procedure, shortened: as §2
# A549 = assay: Cytotoxicity against human A549 cells assessed as cell growth at 10 uM after 48 hrs by SRB assay relative to untreated control; format: functional; details: A549, 48 h, read-out: Activity; procedure, shortened: as §2
# SR = assay: Cytotoxicity against human SR cells assessed as cell growth at 10 uM after 48 hrs by SRB assay relative to untreated control; format: functional; details: read-out: Activity; procedure, shortened: as §3
# HL-60(TB) = assay: Cytotoxicity against human HL-60(TB) cells assessed as cell growth at 10 uM after 48 hrs by SRB assay relative to untreated control; format: functional; details: HL-60, 48 h, read-out: Activity
# Procedure, shortened: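 NCI-60 human tumour cell line panel; a single 10 µM concentration was added to the cultures and incubated 48 h. Endpoint was sulforhodamine B protein-binding dye read spectrophotometrically, with growth reported as percent of untreated control cells.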
# PC-3 = assay: Cytotoxicity against human PC3 cells assessed as cell growth at 10 uM after 48 hrs by SRB assay relative to untreated control; format: functional; details: PC-3, 48 h, read-out: Activity; procedure, shortened: as §1
Structure (SMILES),inhibition (Ovis aries) [%],growth at 10 µM (MDA-MB-468) [%],growth at 10 µM [1] [%],growth at 10 µM (MDA-MB-231) [%],growth at 10 µM (DU-145) [%],growth at 10 µM (SN12C) [%],growth at 10 µM (RXF 393) [%],growth at 10 µM (A498) [%],growth at 10 µM [2] [%],growth at 10 µM [3] [%],growth at 10 µM [4] [%],growth at 10 µM (UACC-62) [%],growth at 10 µM (SK-MEL-5) [%],growth at 10 µM (SK-MEL-28) [%],growth at 10 µM (SK-MEL-2) [%],growth at 10 µM (SNB-75) [%],growth at 10 µM (KM12) [%],growth at 10 µM (HCT-116) [%],growth at 10 µM (HCC 2998) [%],growth at 10 µM (COLO 205) [%],further results
C[C@@H]1NC(c2ccc(N(C)C)cc2)=Nc2nc3ccccn3c2C1=O,55,72.3,83.3,78.9,109,102,111,88.8,80.3,90.5,91.8,83.7,95.4,113,88.6,70,96.3,101,103,94.2,growth at 10 µM (NCI-H522): 79.4%; growth at 10 µM (NCI-H460): 91.9%; growth at 10 µM (NCI-H23): 79.8%; growth at 10 µM (HOP-62): 74.2%; growth at 10 µM (A549): 103%; growth at 10 µM (SR): 86.6%; growth at 10 µM (HL-60(TB)): 89.6%
C[C@@H]1NC(c2ccccc2)=Nc2nc3ccccn3c2C1=O,7,99.9,93.8,89.8,116,112,104,84.6,97.4,114,103,104,99.2,113,110,82.8,98.9,98.4,90.9,109,growth at 10 µM (PC-3): 82.5%; growth at 10 µM (NCI-H522): 95.4%; growth at 10 µM (NCI-H460): 104%; growth at 10 µM (NCI-H23): 91.9%; growth at 10 µM (HOP-62): 102%; growth at 10 µM (A549): 103%; growth at 10 µM (SR): 106%; growth at 10 µM (HL-60(TB)): 135%
